The values below come from ChEMBL document CHEMBL1130045, “7-Spiroindanyl derivatives of naltrexone and oxymorphone as selective ligands for delta opioid receptors” (J Med Chem, 1997).

The species named for test [1] is Cavia porcellus. The test can be described thus: Compound was tested for agonistic activity on the electrically stimulated guinea pig ileum (GPI) at 1 uM. The class given is functional.
Test [2] has as its target Opioid receptors; mu & delta (Homo sapiens) (UniProt P41143+P35372). As to the kind of experiment: Antagonist selectivity ratio measured as delta IC50 to that of mu receptor IC50 values. The class given is functional. In a few lines: (§1)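 Derived from the tissue antagonism data. The δ IC50 ratio (DADLE, mouse vas deferens) is divided by the μ (morphine) or κ (ethylketazocine) IC50 ratio from guinea pig ileum, each ratio measured at 100 nM antagonist. An IC50 ratio below unity is set to a minimum of 1 in the calculation.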

The target of test [3] is Opioid receptors; mu & kappa (Homo sapiens) (UniProt P41145+P35372). The test can be described thus: Antagonist selectivity ratio measured as delta IC50 to that of mu kappa IC50 values. Type of test: functional. In a few lines:
as §1

Test [4] is filed under the species Mus musculus. As to the kind of experiment: Compound was tested for the antagonist activity on the electrically stimulated mouse vas deferens using DADLE as delta opioid receptor agonist. The class given is functional. In a few lines:
(§2)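 Electrically stimulated guinea pig ileum (morphine, μ; ethylketazocine, κ) or mouse vas deferens (DADLE, δ). The test ligand is incubated with the tissue for 15 min, then the agonist curve is run with 100 nM antagonist present. Read-out is the IC50 ratio: agonist IC50 with antagonist divided by the control IC50 in the same preparation. Three or more replicates.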

The target of test [5] is Mu-type opioid receptor (Mus musculus) (UniProt P42866). The test can be described thus: Compound was tested for its ability to antagonize the antinociceptive effect of morphine (mu opioid receptor agonist) in mice. Type of test: functional. In a few lines: (§3)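 Tail-flick antinociception in ICR mice. Antagonist is given icv at 5 or 10 nmol, timed so its 20 min peak effect falls at the centre of the observation period. Agonists are DPDPE and DSLET icv, and morphine sc. Read-out is the agonist ED50 with antagonist divided by the control ED50, with 95% confidence limits.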

Test [6] deals with Kappa-type opioid receptor (Mus musculus) (UniProt P33534). As to the kind of experiment: Compound was tested for its ability to antagonize the antinociceptive effect of U-69,594 (kappa opioid receptor agonist) in mice. Type of test: functional.
The species named for test [7] is Mus musculus. The test can be described thus: Compound was tested for agonistic activity on the electrically stimulated mouse vas deferens (MVD) at 1 uM. Type of test: functional.
For test [8], the target named is Kappa-type opioid receptor (Cavia porcellus) (UniProt P41144). As to the kind of experiment: Antagonist activity against electrically stimulated guinea pig ileum using ethylketazocine (EK) as kappa opioid receptor agonist. The class given is functional, tissue-based. In a few lines:
as §2

Test [9] concerns the target Delta-type opioid receptor (Mus musculus) (UniProt P32300). The test can be described thus: Compound was tested for its ability to antagonize the antinociceptive effect of DPDPE (delta-1 opioid receptor agonist) in mice. The class given is functional. In a few lines:
as §3

For test [10] the target is unchanged. The test can be described thus: Compound was tested for its ability to antagonize the antinociceptive effect of DSLET (delta-2 opioid receptor agonist) in mice. Type of test: functional. In a few lines:
as §3

Test [11] deals with Mu-type opioid receptor (Cavia porcellus) (UniProt P97266). As to the kind of experiment: Antagonist activity against electrically stimulated guinea pig ileum using morphine (M) as mu opioid receptor agonist. Type of test: functional, tissue-based. The method in brief: as §2
Test [12] deals with T1, Delta-type opioid receptor (Mus musculus, UniProt P32300). The test can be described thus: […]. The class given is functional. In a few lines: (§4)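 Competition binding in ICR mouse brain membranes, using a modified Werling procedure. Radioligands are [3H]naltrindole for δ, [3H]DAMGO for μ and [3H]U69593 for κ. Ki values are derived from the competition curves.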
Test [13] concerns the target Mu-type opioid receptor (Mus musculus, UniProt P42866). The test can be described thus: […]. The class given is functional. The method in brief:
as §4

Test [14] concerns the target Kappa-type opioid receptor (Mus musculus, UniProt P33534). As to the kind of experiment: […]. Type of test: functional. The method in brief: as §4
Test [15] concerns the target Kappa-type opioid receptor (Homo sapiens, UniProt P41145). The test can be described thus: […]. Type of test: functional.
The target of test [16] is Delta-type opioid receptor (Homo sapiens, UniProt P41143). The test can be described thus: […]. Type of test: functional.
The target in test [17] is Mu-type opioid receptor (Homo sapiens, UniProt P35372). As to the kind of experiment: […]. The class given is functional.
Test [18] is filed under the species Mus musculus. As to the kind of experiment: Compound was tested for agonistic activity on the electrically stimulated mouse vas deferens (MVD). The class given is functional, organism-based.
Test [19] deals with T1, Delta-type opioid receptor. The test can be described thus: The compound tested for […] against [3H]- NT1 (Opioid receptor delta 1) opioid receptor. The method in brief:
as §4

For test [20], the species on record is Cavia porcellus. As to the kind of experiment: Compound was tested for agonistic activity on the electrically stimulated guinea pig ileum (GPI). The class given is functional, organism-based.

Sequence of Kappa-type opioid receptor (Mus musculus, UniProt P33534) (P33534 whole entry): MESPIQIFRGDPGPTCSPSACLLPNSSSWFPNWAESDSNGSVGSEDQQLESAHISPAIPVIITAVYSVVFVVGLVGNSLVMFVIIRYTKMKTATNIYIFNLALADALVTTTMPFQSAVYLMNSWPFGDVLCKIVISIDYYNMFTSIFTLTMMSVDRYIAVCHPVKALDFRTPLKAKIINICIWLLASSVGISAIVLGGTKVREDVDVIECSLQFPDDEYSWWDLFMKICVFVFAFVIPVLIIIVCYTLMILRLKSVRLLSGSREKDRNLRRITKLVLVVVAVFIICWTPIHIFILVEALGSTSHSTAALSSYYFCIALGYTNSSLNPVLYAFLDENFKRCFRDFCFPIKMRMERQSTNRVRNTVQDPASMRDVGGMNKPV
Sequence of Kappa-type opioid receptor (Mus musculus) (P33534 whole entry): as above
Sequence of Opioid receptors; mu & kappa (Homo sapiens) (P35372 whole entry, looked up): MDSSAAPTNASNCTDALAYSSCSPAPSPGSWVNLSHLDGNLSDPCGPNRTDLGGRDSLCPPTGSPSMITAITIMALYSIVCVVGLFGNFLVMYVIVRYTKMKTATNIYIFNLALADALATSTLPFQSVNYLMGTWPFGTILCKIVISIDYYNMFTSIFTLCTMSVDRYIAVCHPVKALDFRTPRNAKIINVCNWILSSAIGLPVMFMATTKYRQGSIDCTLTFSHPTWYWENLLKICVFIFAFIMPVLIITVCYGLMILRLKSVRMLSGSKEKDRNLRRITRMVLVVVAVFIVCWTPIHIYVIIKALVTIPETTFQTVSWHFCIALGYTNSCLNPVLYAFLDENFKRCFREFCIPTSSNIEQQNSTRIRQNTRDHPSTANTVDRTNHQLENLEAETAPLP
Sequence of Opioid receptors; mu & kappa (Homo sapiens) (P41145 whole entry, looked up): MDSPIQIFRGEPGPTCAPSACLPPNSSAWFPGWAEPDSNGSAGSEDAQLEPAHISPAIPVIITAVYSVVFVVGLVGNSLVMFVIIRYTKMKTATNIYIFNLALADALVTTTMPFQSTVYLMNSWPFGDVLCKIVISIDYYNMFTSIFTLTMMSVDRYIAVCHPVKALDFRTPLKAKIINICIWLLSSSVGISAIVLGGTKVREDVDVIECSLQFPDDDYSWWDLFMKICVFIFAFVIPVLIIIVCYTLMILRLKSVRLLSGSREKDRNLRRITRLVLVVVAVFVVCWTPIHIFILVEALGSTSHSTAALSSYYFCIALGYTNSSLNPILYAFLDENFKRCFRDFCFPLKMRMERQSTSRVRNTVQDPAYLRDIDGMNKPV
Sequence of Opioid receptors; mu & delta (Homo sapiens) (P35372 whole entry, looked up): as the sequence (P35372 whole entry, looked up) above
Sequence of Opioid receptors; mu & delta (Homo sapiens) (P41143 whole entry, looked up): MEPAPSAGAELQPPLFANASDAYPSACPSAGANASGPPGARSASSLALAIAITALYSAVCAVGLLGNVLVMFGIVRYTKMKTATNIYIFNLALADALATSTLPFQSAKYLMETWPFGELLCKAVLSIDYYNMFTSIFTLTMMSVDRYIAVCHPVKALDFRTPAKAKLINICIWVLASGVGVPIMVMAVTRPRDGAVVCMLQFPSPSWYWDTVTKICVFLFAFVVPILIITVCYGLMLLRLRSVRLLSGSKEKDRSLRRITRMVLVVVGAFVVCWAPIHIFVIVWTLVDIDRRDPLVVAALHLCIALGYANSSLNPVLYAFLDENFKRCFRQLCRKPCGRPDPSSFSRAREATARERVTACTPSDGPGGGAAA
Sequence of Mu-type opioid receptor (Cavia porcellus) (P97266 whole entry): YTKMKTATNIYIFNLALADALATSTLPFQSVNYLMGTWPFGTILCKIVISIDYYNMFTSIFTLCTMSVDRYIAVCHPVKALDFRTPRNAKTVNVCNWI
Sequence of Kappa-type opioid receptor (Cavia porcellus) (P41144 whole entry): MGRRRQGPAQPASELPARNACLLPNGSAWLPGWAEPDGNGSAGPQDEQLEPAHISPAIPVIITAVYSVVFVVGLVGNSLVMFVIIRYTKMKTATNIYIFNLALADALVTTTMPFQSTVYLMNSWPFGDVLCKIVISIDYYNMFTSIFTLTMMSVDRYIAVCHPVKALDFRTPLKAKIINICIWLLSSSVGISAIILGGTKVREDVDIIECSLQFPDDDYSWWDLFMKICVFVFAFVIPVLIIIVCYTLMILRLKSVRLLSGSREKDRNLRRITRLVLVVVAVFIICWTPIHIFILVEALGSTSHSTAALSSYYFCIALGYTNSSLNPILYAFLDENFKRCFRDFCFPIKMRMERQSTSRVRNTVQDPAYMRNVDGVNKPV
T1 sequence (P32300 whole entry): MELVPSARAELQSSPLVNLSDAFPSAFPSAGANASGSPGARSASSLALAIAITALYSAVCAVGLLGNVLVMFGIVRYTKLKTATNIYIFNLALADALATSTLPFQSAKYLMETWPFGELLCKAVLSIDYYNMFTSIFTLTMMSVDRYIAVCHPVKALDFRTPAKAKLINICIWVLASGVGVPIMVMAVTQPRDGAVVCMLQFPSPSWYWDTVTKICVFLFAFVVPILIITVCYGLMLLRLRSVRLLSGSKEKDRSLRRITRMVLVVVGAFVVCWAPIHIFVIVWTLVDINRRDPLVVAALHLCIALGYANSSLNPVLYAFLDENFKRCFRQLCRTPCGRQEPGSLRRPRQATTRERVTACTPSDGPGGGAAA
Sequence of Delta-type opioid receptor (Mus musculus) (P32300 whole entry): as above
Sequence of Mu-type opioid receptor (Mus musculus, UniProt P42866) (P42866 whole entry): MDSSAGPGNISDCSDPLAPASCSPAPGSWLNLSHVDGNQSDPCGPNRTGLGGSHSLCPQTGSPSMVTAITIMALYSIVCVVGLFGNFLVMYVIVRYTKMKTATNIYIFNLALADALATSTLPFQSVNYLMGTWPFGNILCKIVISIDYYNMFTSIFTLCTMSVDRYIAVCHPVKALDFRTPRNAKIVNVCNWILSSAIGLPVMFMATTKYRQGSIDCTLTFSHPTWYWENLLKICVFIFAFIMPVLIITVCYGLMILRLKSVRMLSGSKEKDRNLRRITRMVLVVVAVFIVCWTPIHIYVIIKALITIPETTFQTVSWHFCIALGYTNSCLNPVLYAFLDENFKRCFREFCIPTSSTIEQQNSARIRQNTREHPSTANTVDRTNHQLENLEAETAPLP
Sequence of Mu-type opioid receptor (Mus musculus) (P42866 whole entry): as above
Sequence of Mu-type opioid receptor (Homo sapiens, UniProt P35372) (P35372 whole entry): as the sequence (P35372 whole entry, looked up) above
Sequence of Delta-type opioid receptor (Homo sapiens, UniProt P41143) (P41143 whole entry): as the sequence (P41143 whole entry, looked up) above
Sequence of Kappa-type opioid receptor (Homo sapiens, UniProt P41145) (P41145 whole entry): as the sequence (P41145 whole entry, looked up) above

The Ki is a measure of affinity in units of concentration, obtained from inhibition or displacement. As to `COc1cccc2c1CC1(C2)C[C@@]2(O)C3Cc4ccc(O)c5c4C2(CCN3CC2CC2)C(O5)C1=O` (stereo not given in full), the Max response in the test listed under Cavia porcellus [1] is recorded as -4.5%; in the test listed under Mus musculus [7], -18%. The IC50 ratio in [2] was 13.7; in [3], 35; in the test listed under Mus musculus [4], 85; in test [8] it was 2.4; in test [11] it was 6.2. The ED50 ratio in [5] was determined as 2.5; in test [6], 3.4; in test [9], 5.6; in [10] it was 4.3. The Ki was 0.028 nM in [12], 0.44 nM on Mu-type opioid receptor [13] and above 3000 nM in test [14].
In the case of `O=C1C2Oc3c(O)ccc4c3C23CCN(CC2CC2)C(C4)[C@]3(O)CC12Cc1ccc3ccccc3c1C2` (stereo not given in full), the Max response in the test filed under Cavia porcellus [1] was determined as 13.9%; in the test filed under Mus musculus [7], 14%. Moreover, the IC50 ratio in test [2] was found to be 25; in test [3], 14.7; in the test listed under Mus musculus [4], 25; in test [8], 1.7; in test [11], 1.
Consider `O=C1C2Oc3c(O)ccc4c3C23CCN(CC2CC2)C(C4)[C@]3(O)CC12Cc1cc3ccccc3cc1C2` (stereo not given in full), for which the figures for the Max response in the test filed under Cavia porcellus [1] and in the test listed under Mus musculus [7] were 52% and 4.9%, respectively. Besides, the IC50 ratio was determined as 14.1 in test [2]; 48 in [3]; 48 in the test listed under Mus musculus [4]; 0.24 in test [8]; 3.4 in [11]. The ED50 ratio is 0.8 in [5], 0.8 in test [6], 4.4 in [9] and 1.5 in test [10]. The Ki result in test [12] is “Non-competitive inhibition”; on Mu-type opioid receptor [13], 7.81 nM; in test [14], 1030 nM.
Regarding `O=C1[C@@H]2Oc3c(O)ccc4c3[C@@]23CCN(CC2CC2)[C@H](C4)[C@]3(O)CC12Cc1ccccc1C2`, the results for the Max response in the test filed under Cavia porcellus [1] and in the test filed under Mus musculus [7] were 16% and -8%, respectively. Besides, in the test listed under Mus musculus [4], the IC50 ratio is 130. In addition, the Ki in test [15] was above 3000 nM; in test [16], 0.25 nM; at Mu-type opioid receptor [17] it was 1.53 nM.
The term IC50 denotes the concentration at which inhibition is half-maximal. Low readings indicate greater potency, high ones weaker potency. For `CN1CC[C@]23c4c5ccc(O)c4O[C@H]2C(=O)C2(Cc4ccccc4C2)C[C@@]3(O)[C@H]1C5` [SPIROINDANYLOXYMORPHONE], the Max response in the test filed under Cavia porcellus [1] is given as 55%. Moreover, the results for the Ki (in test [15]; in [16]; at Mu-type opioid receptor [17]) were above 3000 nM, 2.75 nM and 14.3 nM, respectively. The results for the IC50 ratio in [8] and in [11] were 0.99 and 1.2, respectively. Moreover, the IC50 in the test listed under Mus musculus [18] worked out at 23 nM.
On to `CN1CCC23c4c5ccc(O)c4OC2C(=O)C2(Cc4cc6ccccc6cc4C2)C[C@@]3(O)C1C5` (stereo not given in full), for which the Max response in the test listed under Cavia porcellus [1] is recorded as 13.4%; in the test listed under Mus musculus [7], 57%. Also, the IC50 ratio stood at 1 in test [2]; 1 in [3]; 1.1 in the test filed under Mus musculus [4]; 1.2 in [8]; 0.58 in test [11]. For the same compound, the ED50 ratio was 2 in test [5], 3 in [6], 1.5 in [9] and 0.9 in test [10]. Besides, the Ki was 31.6 nM in test [19], 125 nM on Mu-type opioid receptor [13] and above 3000 nM in test [14].
Turning to `O=C1/C(=C/c2ccccc2)C[C@@]2(O)[C@H]3Cc4ccc(O)c5c4[C@@]2(CCN3CC2CC2)[C@H]1O5`, the ED50 ratio in test [5] is 0.8; in test [6] it was 1.2; in test [9], 7.2; in test [10], 0.91.
Regarding `COc1ccc2c(c1)CC1(C2)C[C@@]2(O)C3Cc4ccc(O)c5c4C2(CCN3CC2CC2)C(O5)C1=O` (stereo not given in full), the Max response in the test filed under Cavia porcellus [1] is on record as -52%; in the test listed under Mus musculus [7] it was 0.6%. Besides, the IC50 ratio worked out at 1.7 in [2]; 4.2 in [3]; 11.8 in the test listed under Mus musculus [4]; 2.8 in test [8]; 6.9 in [11].
With `O=C1C2Oc3c(O)ccc4c3C23CCN(CC2CC2)C(C4)[C@]3(O)CC12Cc1cccc3cccc(c13)C2` (stereo not given in full), the Max response in the test filed under Cavia porcellus [1] came out at 11.2%; in the test listed under Mus musculus [7], 17.6%. For the same compound, the IC50 ratio is 12.6 in [2]; 12.6 in test [3]; 12.6 in the test listed under Mus musculus [4]; 0.78 in test [8]; 0.93 in test [11].
With `COc1cccc2c1CC1(C2)C[C@@]2(O)C3Cc4ccc(O)c5c4C2(CCN3C)C(O5)C1=O` (stereo not given in full), the concentration for half-maximal inhibition (IC50) is 27 nM in the test filed under Mus musculus [18] and 148 nM in the test filed under Cavia porcellus [20]. Besides, the values for the Ki (in test [12]; at Mu-type opioid receptor [13]; in test [14]) were 5.49 nM, 9.24 nM and above 3000 nM, respectively.
